Screening results: PubChem, several laboratories
Beta2AR agonist: human beta-2 adrenergic receptor agonism by FAP | 0.43% of 340,000 active | P07550 | Am2.2-beta2AR cells, FAP receptor internalization, flow cytometry | response, % (concentration not given with the values) | AID 504454;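 active = response above a set limit, near 3 SD of response in nonfluorescent compounds, cut at about 42% in these data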
GRK2 inh: inhibitors of human GRK2 displacing RNA aptamer | bead flow cytometry, FAM-aptamer displacement from GRK2 | inhibition of aptamer binding, % at 10 µM | 0.59% of 330,000 active;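 active = inhibition of aptamer binding above 40%, roughly 3 SD of noise, on plates passing a quality check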;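 note: median bead fluorescence of bound FAM aptamer so fluorescent compounds give negative values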
TAG inh: triacylglycerol accumulation inhibition; H9c2 cells, Nile Red lipid (TAG) fluorescence; cells loaded with 200 µM oleic acid; inhibition, % at 12.5 µM; 0.66% of 230,000 active; AID 651582;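 active = pattern-corrected inhibition of lipid staining of at least 50% with the nuclear-stain viability signal not falling by more than 50%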;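 note: 0% = DMSO wells and 100% = triacsin C control wells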
Arrestin-AP2 inh: blocks beta-arrestin peptide binding to AP2 adaptin | inhibition, % at 10 µM | 0.31% of 340,000 active | FITC-arrestin peptide / GST-AP2 beads, flow cytometry; AP2 beta2 appendage carries R879A mutation | AID 504490;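 active = inhibition above a set limit, near 3 SD of compounds lacking own fluorescence, cut at about 54% in these data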;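 note: plate controls were DMSO wells for no effect and 5 µM unlabelled arrestin peptide for full effect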
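System: GST-AP2 R879A glutathione beads. Medium: PBS with 0.05% Tween 20 and 0.1% BSA. Also added: FITC-arrestin peptide, 50 nM. Incubation: 12 min plus 1 h, RT. Measured by: high-throughput flow cytometry of beads, ex 488, em 535 nm. Evaluation: percent drop in bead-associated FITC signal.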
NTR1 agonist: NTR1 (human) agonism. 0.17% of 330,000 active. activation, % at 20 µM. P30989. AID 493036. NTR1-U2OS beta-arrestin-GFP spot imaging, agonist mode;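 active = activation at or above 40% of the spot to cytoplasm intensity ratio, with at least 20 cells analyzed; inconclusive = wells under 20 cells, flagged as cytotoxic or low count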;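 note: 0% = DMSO without peptide and 100% = 100 nM NTR1 peptide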
Target sequence (P30989 whole entry, looked up): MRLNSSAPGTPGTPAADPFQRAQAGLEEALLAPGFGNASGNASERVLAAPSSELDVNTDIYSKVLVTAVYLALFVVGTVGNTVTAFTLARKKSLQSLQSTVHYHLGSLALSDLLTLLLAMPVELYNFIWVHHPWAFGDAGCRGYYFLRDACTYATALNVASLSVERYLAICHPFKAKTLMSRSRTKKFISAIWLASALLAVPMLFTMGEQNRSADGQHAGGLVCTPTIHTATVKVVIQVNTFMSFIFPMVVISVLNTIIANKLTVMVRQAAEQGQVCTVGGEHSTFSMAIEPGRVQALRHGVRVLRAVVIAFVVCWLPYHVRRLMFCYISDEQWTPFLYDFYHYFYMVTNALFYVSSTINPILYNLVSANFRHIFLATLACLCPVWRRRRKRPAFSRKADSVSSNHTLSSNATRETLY
Lipid droplet: hepatic lipid droplet formation modulation. AML12 mouse hepatocytes, oleate lipid droplets, BODIPY imaging. inhibition, % at 6.5 µM. 0.4% of 240,000 active;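 active = lipid droplet intensity inhibited by at least 50%, with more than 500 cells counted; inconclusive = wells with under 300 cells, treated as cytotoxic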
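Assay system: AML12 hepatocytes (mouse); Probe or stimulus: oleic acid at 100 µM to induce lipid droplet formation; Dosing: compound at 6.5 µM only; Schedule: compound with oleate, overnight; Detection: fluorescence imaging, 20x objective, two fields per well; Measure: % inhibition of lipid droplet signal.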
Beta2AR ag CP1: human beta-2 adrenergic receptor agonism, cherry pick. shares compounds with Beta2AR agonist. Am2.2-beta2AR cells, FAP surface receptor, flow cytometry; stronger effect = lower value. percent response (surface receptor), % at 10 µM. 25% of 1,100 active;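 active = surface receptor percent response at or below 58%, roughly 3 SD from nonfluorescent compounds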
FAP fluor counter: counter-screen for beta-2AR agonists: fluorescence in Am2.2 cells | shares compounds with Beta2AR agonist | FAP fluorogen flow cytometry, fluorescence counterscreen; stronger effect = lower value | calls only at 10 µM | 1,100 tested, under 10 active | AID 588765;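 active = percent response below a set limit in fluorescence channel 1 and below 50% in channel 8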
An asterisk follows results filed as active; i = inactive; ? = inconclusive; / = no result given. This is a sample that favours compounds with a hit; in the whole collection about 2% have one here.

SMILES	Beta2AR agonist	GRK2 inh	TAG inh	Arrestin-AP2 inh	NTR1 agonist	Lipid droplet	Beta2AR ag CP1	FAP fluor counter
CN(C)c1ccc(CN(C(=O)c2ccccc2Br)C2CCS(=O)(=O)C2)cc1 (configuration not stated)	-1.2	0.0	/	13.6	-1.0	2.7	/	/
O=C(CSc1nnc(-c2ccncc2)n1Cc1ccco1)N1c2ccccc2Sc2ccc(Cl)cc21	84.7*	0.0	3.7	5.9	5.5	-14.0	6.7*	i
O=C(COC(=O)CNC(=O)C1CCCCC1)Nc1ccccc1OC(F)F	-1.9	1.0	9.8	-3.4	0.4	/	/	/
O=C(NCC(c1cccs1)N1CCOCC1)c1ccc(Cl)nc1 (configuration not stated)	-1.6	2.0	-8.6	7.0	2.2	/	/	/
C[C@@H]1CN([C@H](C)CO)C(=O)CCCn2cc(nn2)CO[C@H]1CN(C)C(=O)Nc1ccnc(N2CCOCC2)c1	/	/	1.8	/	/	/	/	/
CC(C)(C)c1ccc(C(=O)NCCCN2CCN(CCCNC(=O)c3ccc(C(C)(C)C)cc3)CC2)cc1	48.7*	0.0	/	18.7	24.3	-4.2	81.4	i
Cc1ccc(S(=O)(=O)N2CCCCC2C)cc1[N+](=O)[O-] (configuration not stated)	1.9	0.0	-5.5	18.5	2.1	-12.6	/	/
O=C(Oc1c(CN2CCOCC2)cc(Cl)c2cccnc12)c1ccccc1F	-9.7	2.0	113.0	10.4	6.2	2.1	110.7	i
CC(Sc1nc(-c2ccccc2)cc(C(F)(F)F)n1)C(=O)N1CCC(C(N)=O)CC1 (configuration not stated)	-2.1	3.0	/	26.1	-0.3	-18.0	133.7	i
CCN1CCN(C(=O)CCCCCn2c(=O)[nH]c3cc(C(=O)OC)ccc3c2=O)CC1	1.4	0.0	12.0	7.7	-1.4	11.8	/	/
Cc1nc2ncnn2c(N2CCCC(C(=O)Nc3ccccc3Br)C2)c1C (configuration not stated)	0.2	3.0	-9.7	-7.2	0.4	3.2	/	/
CC(C)CCNC(=O)C1CCN(S(=O)(=O)c2ccc(-n3cnnn3)cc2)CC1	0.5	0.0	/	-1.4	-0.1	-6.1	/	/
COC(=O)C1=C(C)N(Cc2ccccc2)C(=NCc2cccc(Cl)c2)N[C@H]1c1ccccc1	18.8	0.0	37.9	12.7	13.7	/	/	/
O=C1CC(c2cccc(Cl)c2)Cc2nc(N3CCN(c4ccccc4)CC3)ncc21 (configuration not stated)	-15.5	0.0	34.4	6.4	2.5	7.0	/	/
O=C(CCC1CCCN(C(=O)c2ccc3c(c2)OCCO3)C1)NCc1ccccc1F (configuration not stated)	-2.6	0.0	6.6	-16.9	0.2	1.5	/	/
CC(Sc1nc(-c2ccccc2)cc(C(F)(F)F)n1)C(=O)N1CCCC1 (configuration not stated)	53.9*	0.0	-4.1	8.7	3.0	-11.2	54.6*	i
S=c1nc2ccccc2c2nc(-c3ccccc3)[nH]n12	2.3	3.0	-9.5	-11.0	3.6	/	/	i
CC(C)NCC(O)c1cc(O)cc(O)c1 (configuration not stated)	0.1	/	4.8	2.4	-1.7	20.1	93.3	i
COc1cc2c(cc1Cl)C(=O)C(F)(c1ccccc1)C(=O)N2 (configuration not stated)	80.6*	0.0	3.1	-7.8	-0.6	-4.1	13.3*	i
Cc1c(C(=O)c2ccc(F)cc2F)c2ccccn2c1CCc1ccccn1	/	/	-12.6	/	/	/	/	/
COC(=O)Nc1sc(C)nc1-c1ccccc1	-6.1	2.0	/	-0.8	0.7	/	/	/
Cc1cccc(NS(=O)(=O)c2cccc(C(=O)N3CCCC(C(F)(F)F)C3)c2)c1 (configuration not stated)	/	0.0	-17.3	-7.5	0.9	/	/	/
CCN(CC(=O)Nc1ccccc1C(F)(F)F)C(=O)C1CCC1	-4.4	1.0	-15.6	-15.5	0.1	/	/	/
Cc1cccc(NC(=O)C2=C(O)c3ccccc3N(C)S2(=O)=O)c1	19.5	3.0	-1.4	19.9	0.5	-2.4	/	/
COc1cc(NC(=NS(=O)(=O)c2ccccc2)c2ccccc2)ncn1	-1.4	/	-10.0	4.6	/	/	/	/
SMILES	Beta2AR agonist	GRK2 inh	TAG inh	Arrestin-AP2 inh	NTR1 agonist	Lipid droplet	Beta2AR ag CP1	FAP fluor counter
O=C(N/N=C/c1cccnc1)c1ccc(O)cc1	-1.3	0.0	/	35.3	0.3	7.5	/	/
O=S(=O)(c1ccc(Oc2ccc(F)c(Cl)c2)nc1)N1CCOCC1	-8.0	0.0	-3.7	4.6	0.2	/	/	/
CN(Cc1ccccc1Cl)C(=O)CNC(=O)C12CC3CC(CC(C3)C1)C2	-13.7	3.0	-10.9	-17.9	16.9	/	/	/
O=C(Nc1nc2c(F)c(F)c(F)cc2s1)c1ccco1	-7.2	0.0	/	-3.1	-1.2	-6.1	/	/
COc1ccc(C(=O)Nc2ccccc2NC(=O)c2ccco2)c(OC)c1	2.6	0.0	/	17.2	-1.8	2.3	/	/
COC(=O)Cc1ccc(NC(=S)N2CCN(C)CC2)cc1	9.6	0.0	-6.5	-3.6	-0.4	22.2	/	/
CC(=O)NCCn1c(C)cc2ccccc21	-5.9	2.0	13.9	5.9	1.2	7.0	/	/
CC(=O)Nc1ccc2c(c1)C(N1CC3CCC(CC3)C1)c1ccccc1-2 (configuration not stated)	42.6*	/	29.4	-6.1	/	/	97.1	i
CCOc1nc(NCCc2ccc(OC)c(OC)c2)nc(N2CCN(c3ccc(OC)cc3)CC2)n1	-1.8	0.0	/	1.3	15.3	2.9	/	/
CN(C)c1nc(SCc2ccccc2Cl)nc2c1CCCC2	43.2*	1.0	-32.1	-0.9	3.9	-4.8	130.8	i
CCOC(=O)c1c(NC(=O)C2CCCCC2)sc2c1CCN(C(C)C)C2	-12.7	0.0	29.1	12.5	-2.6	7.4	/	/
Cc1ccc(-c2nnc(SCc3nc4ccccc4[nH]3)n2Cc2ccco2)cc1	-32.1	0.0	/	-0.7	0.8	/	106.3	i
CCc1ccc(CNC(=O)c2ccc(NC(=O)C3=CSCCO3)cc2)cc1	102.4*	2.0	/	1.6	-0.1	-20.0	26.9*	i
CC(=O)OCC(=O)Nc1c(C)cc(C)cc1C	0.8	0.0	-4.4	12.0	1.0	-14.1	/	/
COc1ccc(C(=O)C(CCC(CNC(C)(C)C)C(=O)c2ccc(OC)cc2)CNC(C)(C)C)cc1 (configuration not stated)	53.9*	0.0	/	-2.5	/	-56.7	80.2	i
c1ccc2c(CNc3ccc(CNc4ncn[nH]4)cc3)cccc2c1	3.6	0.0	/	5.7	0.9	-3.7	/	/
